Key:
Format in all cases: functional, Osteoblast
[1] = Induction of cell proliferation in osteoblasts (unknown origin) at 100 uM after 48 hrs by MTT assay relative to untreated control
Summary of the method: (§1)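 Primary mouse osteoblasts were seeded at 2 × 10^3 cells/well and cultured 24 h, then exposed to compound for 48 h. MTT (5.0 mg/ml) was added for a further 4 h at 37 °C, and formazan was dissolved in DMSO. OD was read at 570 nm. Viability = (OD sample − blank)/(OD untreated control − blank) × 100. The blank was cell-free medium.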

[2] = Induction of cell proliferation in osteoblasts (unknown origin) at 1 uM after 48 hrs by MTT assay relative to untreated control; summary of the method: as §1
[3] = Induction of cell proliferation in osteoblasts (unknown origin) at 10 uM after 48 hrs by MTT assay relative to untreated control; summary of the method: as §1

SMILES | Activity [1] | Activity [2] | Activity [3]
COc1cc(O)cc2c1C(=O)O[C@H](C)CCC(=O)CCCC2 | 3.28% | 2.87% | -4.29%
[F-].[Na+] [SODIUM FLUORIDE] | 22.54% | 12.15% | 18.76%
COC1=CC(=O)C=C2CCCC(=O)CCC[C@@H](C)OC(=O)[C@@]21O | 2.61% | 10% | 8.94%
COc1cc(O)cc2c1C(=O)O[C@H](C)CCCCCCC2 | 51.55% | 3.45% | 14.19%
COc1cc(O)cc2c1C(=O)O[C@H](C)CC[C@@H](O)CCCC2 | 2.1% | 3.97% | -6.67%
C[C@@H]1CCCCCCCc2cc(O)cc(O)c2C(=O)O1 | 19.48% | 1.67% | -4.54%
COC1=CC(=O)C=C2CCCCC(=O)CC[C@@H](C)OC(=O)[C@@]21O | 19.62% | 12.54% | 10.92%
COC1=CC(=O)C=C2CCCCCCC[C@@H](C)OC(=O)[C@@]21O | -68.32% | -7.91% | -43.92%

Source: ChEMBL document CHEMBL3351425, “Lactones from Ficus auriculata and their effects on the proliferation function of primary mouse osteoblasts in vitro” (2014)
